Hits are enriched below; roughly 2.5% of the tested compounds scored in any of these assays.
zfTRPN1 agonist = activates the zebrafish TRPN1 channel. 220,000 tested, 0.18% active. AID 1424. HEK293 zebrafish TRPN1-YFP, Fluo-8 calcium fluorescence; 100% = response to 87 µM carbachol. activation, % at 3 µM;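 active = activation above its plate's cutoff, the mean activation of test wells on that plate plus 3 SD, cut at about 19% in these data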
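Material: zebrafish TRPN1-YFP in HEK293 cells; Doses: single test compound dose, 3 µM nominal, 0.3% DMSO; Timing: dye loading 1 h at 37 °C, then 30 min room temperature; Technique: intracellular calcium fluorescence with Fluo-8; Benchmarks: high carbachol 87 µM, low DMSO alone.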
OX1R antag-1 = OX1R (human) antagonism; O43613; OX1R-expressing cells, FRET antagonist read-out; inhibition, % at 6.6 µM; 330,000 tested, 1.8% active; in the data active = inhibition mostly above about 38%, no sharp cut-off; inactive = mostly below about 40%
Target sequence (O43613 whole entry, looked up): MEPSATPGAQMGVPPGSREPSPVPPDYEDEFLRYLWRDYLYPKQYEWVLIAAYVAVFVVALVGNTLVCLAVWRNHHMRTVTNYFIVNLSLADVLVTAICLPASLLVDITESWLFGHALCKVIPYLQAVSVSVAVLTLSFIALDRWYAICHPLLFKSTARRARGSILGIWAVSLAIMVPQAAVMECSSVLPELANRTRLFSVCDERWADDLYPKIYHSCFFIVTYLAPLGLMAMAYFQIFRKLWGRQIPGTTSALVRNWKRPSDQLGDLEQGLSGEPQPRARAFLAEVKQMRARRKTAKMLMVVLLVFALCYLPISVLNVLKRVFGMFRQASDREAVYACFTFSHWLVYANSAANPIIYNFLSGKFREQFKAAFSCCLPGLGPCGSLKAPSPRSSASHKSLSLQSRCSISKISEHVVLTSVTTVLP
OX1R antag-2 = human HCRTR1 antagonism; CHO/OX1R cells, Fluo-8 calcium fluorescence, orexin A; 330,000 tested, 0.43% active; inhibition, % at 5 µM; O43613;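 active = inhibition above its plate's threshold, mean inhibition of all tested compounds on the plate plus 3 SD, cut at about 37% in these data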
CHO parental Ca = signal in parental CHO cells, OX1R antagonist counter-screen; parental CHO-K1, ATP-induced calcium, Fluo-8 fluorescence; inhibition, % at 5.6 µM; 330,000 tested, 0.63% active;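 active = inhibition above that plate's mean sample inhibition plus 3 SD, cut at about 26% in these data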
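Material – parental CHO cells · Reagent – ATP stimulus · Compound – single nominal dose of 5.6 µM per compound · Detection – Fluo-8 fluorescence · Read-out basis – percent inhibition of calcium signal · Controls – ATP-challenged DMSO wells low, unchallenged DMSO wells high · Repeats – no replicates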
TRPML3 ag = human mucolipin-3 channel agonism. Q8TDD5. 220,000 tested, 0.29% active. AID 1448. activation, % at 3 µM. HEK293 TRPML3-YFP, Fluo-8 calcium fluorescence; 100% = the carbachol control signal;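 active = activation above its plate's cutoff, the mean activation of the plate's test wells plus 3 SD, cut at about 12% in these data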
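Test system – HEK293 line with stable expression of human TRPML3-YFP channel · Control set – carbachol 87 µM final as high control (100%), DMSO as low control (0%) · Signal – Fluo-8 calcium dye fluorescence, ex 470-495, em 515-575 nm · Incubation – 1-h 37 °C dye load, 5-s basal, 120-s post-compound reads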
OX1R HTRF conf = OX1R (human) antagonism, HTRF confirmed. AID 492964. OX1R-expressing cells, HTRF antagonist assay. 1,800 tested, 49% active. inhibition, % at 6.6 µM. shares compounds with OX1R antag-1; in the data active = inhibition above about 55%;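 also: CHO cells expressing OX1R stimulated with orexin A at about EC80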
CHO-K1 HTRF cnt = counter-screen: parental CHO-K1 HTRF response. AID 493232. parental CHO-K1 cells, HTRF counterscreen. 1,800 tested, 48% active. shares compounds with OX1R antag-1. inhibition, % at 6.6 µM; in the data active = inhibition above about 17%
Of the large screens only hits and unclear results are named; the others gave an inactive call (follow-up assays come after a bar, where shown).

COc1ccc(/C=C/c2cccc[n+]2C)c(O)c1	none (no result: zfTRPN1 agonist, TRPML3 ag)
COc1cc2c(=O)n(CCC(=O)NCC3CCCO3)c(=O)n(CC(=O)c3ccc(Cl)cc3)c2cc1OC (stereo not given)	OX1R antag-1 93 | OX1R HTRF conf inactive | CHO-K1 HTRF cnt inactive
C/C(=N\Nc1cccc2cccnc12)c1ccccc1O	none
CCC(CO)Oc1cc(NCc2ccccc2Cl)c2ncn(C(C)C)c2c1 (stereo not given)	none (no result: zfTRPN1 agonist, TRPML3 ag)
CC1=C(C#N)C(c2cccnc2)C2=C(N1)c1ccccc1C2=O (stereo not given)	OX1R antag-1 96 | OX1R HTRF conf inactive | CHO-K1 HTRF cnt inactive
C[C@H](CO)N1C[C@H](C)[C@@H](CN(C)Cc2ccccc2)Oc2ccc(NC(=O)CCCCCC(=O)Nc3ccccc3N)cc2C1=O	none (no result: zfTRPN1 agonist, TRPML3 ag)
O=C(NCCc1ccccc1Cl)c1ccc2nc3ccccc3c(=O)n2c1	none (no result: zfTRPN1 agonist, TRPML3 ag)
Cn1c(=O)cc(OCC(=O)NCc2cccs2)c2ccccc21	none
Cc1ccc2c(c1)n([O-])c1c([n+]2=O)CCCC1	none
O=C(NC12CC3CC(CC(C3)C1)C2)c1ccc([N+](=O)[O-])o1	none (no result: zfTRPN1 agonist, TRPML3 ag)
O=C(Nc1ccc(Cl)c(C(F)(F)F)c1)[C@@H]1CC=C[C@@H]2CCN(Cc3ccccc3)C(=O)[C@@H]21	OX1R antag-1 84 (no result: zfTRPN1 agonist, TRPML3 ag) | OX1R HTRF conf 85 | CHO-K1 HTRF cnt inactive
O=C(O)CCCCCNS(=O)(=O)c1cccc2c1C(=O)c1ccccc1C2=O	OX1R antag-1 138 | OX1R HTRF conf 55 | CHO-K1 HTRF cnt 86
O=C(CNc1cccc([N+](=O)[O-])c1)NC(=O)NC1CCCCC1	none (no result: zfTRPN1 agonist, TRPML3 ag)
CCCCC(=O)N/N=C/c1ccc(-c2ccc([N+](=O)[O-])cc2)o1	OX1R antag-1 102 | OX1R HTRF conf inactive | CHO-K1 HTRF cnt inactive
N#C/C(=N\Nc1ccc([N+](=O)[O-])cc1)C(N)=S	OX1R antag-1 90 | OX1R HTRF conf 64 | CHO-K1 HTRF cnt 51
CCC(=O)OCCNc1cc(Sc2nccn2C)c2nonc2c1[N+](=O)[O-]	OX1R antag-1 122 | OX1R HTRF conf 63 | CHO-K1 HTRF cnt 90
O=C(c1cnn2c(C(F)(F)F)cc(-c3ccco3)nc12)N1CCCCCC1	none
O=C(CCc1ccccc1)OCC(=O)c1cccc([N+](=O)[O-])c1	none
O=C(CN1C(=O)S/C(=C\c2ccccc2)C1=O)NNC(=O)c1ccccc1O	none
COCCn1c(SCC(=O)N2CCCCC2)nc2c(c1=O)SCC2	none (no result: zfTRPN1 agonist, TRPML3 ag)
COc1ccc(C(=O)CSc2ccccc2C(=O)O)cc1	none
CSc1nnc(-c2ccc(F)cc2)o1	none
Cc1c(NC(=O)C(C)OC(=O)c2ccc([N+](=O)[O-])s2)c(=O)n(-c2ccccc2)n1C (stereo not given)	OX1R antag-1 118 | OX1R HTRF conf 71 | CHO-K1 HTRF cnt 81
O=C(NCCO)c1ccc2nc(-c3ccco3)c(-c3ccco3)nc2c1	OX1R antag-1 109 | OX1R HTRF conf inactive | CHO-K1 HTRF cnt 58
O=C(CNC(=O)c1cnccc1C(F)(F)F)c1cccc(Cl)c1	none
Cc1ccc2c(c1)N(CCC(=O)NC1CCCCC1)C(=O)CO2	none (no result: zfTRPN1 agonist, TRPML3 ag)
Cc1ccc2c(c1)N(CC(=O)NC1CCCCC1C)C(=O)CO2 (stereo not given)	OX1R antag-1 111 | OX1R HTRF conf inactive | CHO-K1 HTRF cnt inactive
Cc1cccc(-n2ncc3c2CCCC3NC(=O)CN2CCOC2=O)c1C (stereo not given)	none (no result: zfTRPN1 agonist, TRPML3 ag)
CC1CCc2nc(NC(=O)CSc3nc4ccccc4o3)sc2C1 (stereo not given)	OX1R antag-1 89 | OX1R HTRF conf inactive | CHO-K1 HTRF cnt inactive
O=C1C(Cl)=C(NC2CCCCC2)C(=O)N1Cc1ccccc1	none
COc1ccc(S(=O)(=O)N2CCN(C(=O)C3CC3)CC2)cc1	none (no result: zfTRPN1 agonist, TRPML3 ag)
O=C(C1CCN(S(=O)(=O)c2cc(Cl)ccc2Cl)CC1)N1CCOCC1	none (no result: zfTRPN1 agonist, TRPML3 ag)
CCn1c2ccccc2c2cc(NC(=O)c3cc(C)on3)ccc21	OX1R antag-1 88 | OX1R HTRF conf 64 | CHO-K1 HTRF cnt inactive
COc1cc(CNCCSc2nnnn2C)cc(Br)c1OCc1ccccc1F	OX1R antag-1 95 | OX1R HTRF conf inactive | CHO-K1 HTRF cnt inactive
COC(=O)C(CCCN1C(=O)c2ccccc2C1=O)(NC(C)=O)c1nn[nH]n1 (stereo not given)	none
CCn1c2ccccc2c2cc(NC(=O)c3ccc(C)c([N+](=O)[O-])c3)ccc21	OX1R antag-1 77 | OX1R HTRF conf 88 | CHO-K1 HTRF cnt inactive
CCN(C(=O)c1cc2c(=O)[nH]c3ccc(C)cc3c2s1)c1ccc(OC)cc1	none
C#CCSc1nnc(-c2ccc(OC)cc2)o1	none
O=C(Nc1ccccc1)[C@@H]1CC=C[C@@H]2CCN(Cc3ccccc3)C(=O)[C@@H]21	OX1R antag-1 83 (no result: zfTRPN1 agonist, TRPML3 ag) | OX1R HTRF conf 86 | CHO-K1 HTRF cnt inactive
Cc1cccc(OCC(=O)Nc2cc(S(=O)(=O)N3CCOCC3)ccc2N2CCCC2)c1C	none (no result: zfTRPN1 agonist, TRPML3 ag)
Cc1nc2c(ccc3nc(NC(=O)Cc4ccccc4)sc32)s1	OX1R antag-1 77 | OX1R HTRF conf 89 | CHO-K1 HTRF cnt inactive
COc1ccc2c(c1)O/C(=C\c1sccc1C)C2=O	OX1R antag-1 81 | OX1R HTRF conf inactive | CHO-K1 HTRF cnt inactive
COc1c(OC(C)=O)ccc(/C=C/c2ccc3cccc(OC)c3n2)c1[N+](=O)[O-]	none
Cn1cc2cc(NC(N)=S)ccc2n1	none
O=S(=O)(NCc1nnc2ccccn12)c1ccc(Cl)cc1	none (no result: zfTRPN1 agonist, TRPML3 ag)
Cc1ccc(-c2noc(CSc3nnc(Cc4ccccc4)n3-c3cccc(C)c3)n2)cc1	none
N#C/C(=N\Nc1ccc(S(=O)(=O)N2CCc3ccccc32)cc1)C(N)=S	OX1R antag-1 106 | OX1R HTRF conf inactive | CHO-K1 HTRF cnt 21
O=[N+]([O-])c1cccc(-c2nc(-c3ccncc3)no2)c1	OX1R antag-1 113 | OX1R HTRF conf inactive | CHO-K1 HTRF cnt 42
CCN1CCN(C(=O)/C=C/c2ccc([N+](=O)[O-])cc2)CC1	OX1R antag-1 97 | OX1R HTRF conf inactive | CHO-K1 HTRF cnt 59
NS(=O)(=O)c1ccc(N/N=C/c2ccccc2C(=O)O)c([N+](=O)[O-])c1	OX1R antag-1 161 | OX1R HTRF conf inactive | CHO-K1 HTRF cnt 74
O=C1/C(=C/c2cccs2)Sc2ccccc21	none
COc1ccc(C(=O)NCCNc2nc3c(C)cccc3cc2C#N)cc1OC	OX1R antag-1 90 (no result: zfTRPN1 agonist, TRPML3 ag) | OX1R HTRF conf 87 | CHO-K1 HTRF cnt inactive
CCCCn1c(N)c(N(CC(C)C)C(=O)CSCc2c(C)noc2C)c(=O)[nH]c1=O	none (no result: zfTRPN1 agonist, TRPML3 ag)
O=C(N=Nc1c(O)[nH]c2ccccc12)c1ccco1	OX1R antag-1 113 | OX1R HTRF conf 99 | CHO-K1 HTRF cnt 55

Source: PubChem BioAssay
